Assay results as given in ChEMBL document CHEMBL4041534, “Treatment of Sepsis Pathogenesis with High Mobility Group Box Protein 1-Regulating Anti-inflammatory Agents” (J Med Chem, 2017).
Numbering of substitutions follows the chain as printed. ≈ marks a conversion by molar mass, not a printed value. Calls of active or inactive are those of the source. The rule behind the calls is not given here.

What was measured:
[1] = Cytotoxicity against mouse RAW264.7 cells assessed as cell viability at 10 uM in presence of LPS measured after 24 hrs by WST assay relative to control; type: cell-based; details: read-out: Activity
Method in brief: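 Raw264.7 cells, seeded 1 day earlier, were washed into serum-free DMEM and given 100 ng/mL LPS plus compound (10 μM) for 24 h. After the supernatant was removed, wells were refilled with 10% FBS DMEM and WST reagent was added for 20 min at 37 °C. Absorbance was read at 450 nm, and viability is relative to vehicle. At least three independent experiments.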

[2] = target: T1, High mobility group protein B1 (Mus musculus) (UniProt P63158); assay: Inhibition of HMGB1 translocation from nucleus to cytosol in LPS-stimulated mouse RAW264.7 cells assessed as inhibition of NO release at 10 uM measured after 24 hrs by Griess assay relative to control
T1 sequence (whole entry): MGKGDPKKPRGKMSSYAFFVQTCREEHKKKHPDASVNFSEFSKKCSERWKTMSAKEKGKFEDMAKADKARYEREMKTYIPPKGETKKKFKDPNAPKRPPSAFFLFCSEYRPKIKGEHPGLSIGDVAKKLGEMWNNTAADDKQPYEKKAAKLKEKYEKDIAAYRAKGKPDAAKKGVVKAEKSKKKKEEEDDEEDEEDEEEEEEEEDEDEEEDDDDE
Method in brief: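 Raw264.7 cells, seeded 1 day earlier, were moved to serum-free DMEM and exposed to 100 ng/mL LPS with 10 μM compound for 24 h. Supernatant NO was measured with Griess reagent (sulfanilamide/N-(1-naphthyl)ethylenediamine/phosphoric acid) at room temperature, absorbance 548 nm. Inhibition was set against LPS+DMSO wells, blank-corrected, with four control wells. At least three independent experiments.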

[3] = target: T1, High mobility group protein B1 (Mus musculus); assay: Inhibition of HMGB1 translocation from nucleus to cytosol in LPS-stimulated mouse RAW264.7 cells assessed as inhibition of TNF-alpha production at 10 uM measured after 4 hrs by ELISA relative to control
Method in brief: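 Raw264.7 cells in serum-free DMEM were treated with 100 ng/mL LPS and 10 μM compound (final). After 4 h, medium was diluted in 1% BSA/PBS and secreted TNF-α was quantified by ELISA against a standard curve of TNF-α protein. Inhibition is relative to control. At least three independent experiments.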

[4] = target: T1, High mobility group protein B1 (Mus musculus); assay: Inhibition of HMGB1 nuclear translocation in LPS-stimulated mouse RAW264.7 cells at 20 uM pretreated for 1 hr followed by LPS-induction measured after 2 hrs by Hoechst 33342/TRITC staining based immunofluorescence microscopic method
Method in brief: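 Raw264.7 cells on chambered coverglass were pretreated with 20 μM compound for 1 h, then given 500 ng/mL LPS for 2 h. Cells were fixed in 4% paraformaldehyde, permeabilized with methanol at −20 °C, blocked with 2% BSA, and stained with anti-HMGB1 plus TRITC secondary and Hoechst 33342. Imaged by deconvolution fluorescence microscopy. At least three independent experiments.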

[5] = test system: Mus musculus; assay: Anti-inflammatory activity in C57BL/6(B6) mouse model of CLP-induced sepsis assessed as increase in survival rate at 10 mg/kg, ip administered daily for 9 days starting from 1 hr prior to CLP-induction; type: functional, organism-based
Method in brief: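 C57BL/6 mice from a specific pathogen-free facility underwent CLP. The cecum was ligated below the ileocecal valve 5.0 mm from the tip, punctured once with a 20-gauge needle and a little stool extruded, then the abdomen was closed. Mice received 10 mg/kg ip daily for 9 days and survival was followed against vehicle-treated mice.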

[6] = Equilibrium aqueous solubility of the compound by microsol method; type: physicochemical
Method in brief: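 Equilibrium aqueous solubility by the μsol method. Mean ± SD, n = 3.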

[7] = test system: Mus musculus; assay: Anti-inflammatory activity in C57BL/6(B6) mouse model of CLP-induced sepsis assessed as survival rate at 10 mg/kg, ip administered daily for 21 days starting from 1 hr prior to CLP-induction (reference value: 10 %); type: functional
[8] = target: T1, High mobility group protein B1 (Mus musculus); assay: Inhibition of HMGB1 nuclear translocation in LPS-stimulated mouse RAW264.7 cells assessed as inhibition of IL-6 production at 10 uM pretreated for 1 hr followed by LPS-induction by Western blot analysis
Method in brief: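 Raw264.7 cells were pretreated with 10 μM compound for 1 h, then given 100 ng/mL LPS. IL-6 released into the culture medium was detected by Western blot with ECL chemiluminescence, DMSO as control. At least three independent experiments.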

[9] = target: T2, High mobility group protein B1 (Homo sapiens) (UniProt P09429); assay: Inhibition of ICM-BP binding to recombinant human HMGB1 assessed as reduction in Cy5-azide incorporation pretreated for 60 mins followed by ICM-BP addition for 20 mins and subsequent UV light irradiation for 5 mins by fluorescence assay
T2 sequence (whole entry): T1 sequence (whole entry) with D189E, E202D
Method in brief: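 Purified HMGB1 (1 μg in water) was pretreated with competitor for 60 min, with DMSO held at 0.8% final. ICM-BP (5 μM) was then added for 20 min, followed by 365 nm UV for 5 min on ice. Cy5-azide was attached by click reaction, then samples were run on 12.5% SDS-PAGE and in-gel fluorescence scanned. Competitor was dosed in a graded series.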

[10] = organism: Mus musculus; assay: Inhibition of JNK phosphorylation at Thr183/Tyr185 resdiues in LPS-stimulated mouse RAW264.7 cells at 20 uM pretreated followed by LPS-induction by Western blot analysis
Method in brief: (§1)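 Raw264.7 cells were pretreated with 20 μM compound, then stimulated with 100 ng/mL LPS, with DMSO as control. Lysates in RIPA buffer with protease and phosphatase inhibitors were normalized by BCA and run on SDS-PAGE/Western blot for phospho-p38, JNK and ERK, with GAPDH as loading control. Detection by ECL, and band intensities were quantified. At least three independent experiments.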

[11] = test system: Mus musculus; assay: Anti-inflammatory activity in C57BL/6(B6) mouse model of CLP-induced sepsis assessed as decrease in serum IL-6 level at 10 mg/kg, ip administered daily for 21 days starting from 1 hr prior to CLP-induction by ELISA; type: functional, organism-based
Method in brief: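 Serum IL-6 measured by sandwich ELISA. Blood was taken from CLP-induced C57BL/6 mice 24 h after surgery. Plates coated with anti-IL-6 mAb overnight at 4 °C and blocked with 1% BSA/PBS; serum incubated overnight at 4 °C. Detection used biotinylated anti-IL-6 and streptavidin-HRP, TMB development and absorbance at 450 nm. Run in triplicate, three independent repeats.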

[12] = test system: Mus musculus; assay: Anti-inflammatory activity in C57BL/6(B6) mouse model of CLP-induced sepsis assessed as decrease in serum IL-6 level at 10 mg/kg, ip administered daily for 9 days starting from 1 hr prior to CLP-induction by ELISA; type: functional, organism-based
[13] = organism: Mus musculus; assay: Inhibition of ERK phosphorylation in LPS-stimulated mouse RAW264.7 cells at 20 uM pretreated followed by LPS-induction by Western blot analysis; method in brief: as §1
[14] = target: MAP kinase p38 (Mus musculus) (UniProt P47811+O08911+Q9WUI1+Q9Z1B7); assay: Inhibition of MAPK p38 phosphorylation at Thr180/Tyr182 resdiues in LPS-stimulated mouse RAW264.7 cells at 20 uM pretreated followed by LPS-induction by Western blot analysis; method in brief: as §1
[15] = Stability in human liver microsomes assessed as compound remaining preincubated for 5 mins followed by NADPH addition measured after 30 mins LC/MS/MS method; type: ADME, microsome; details: read-out: Stability
Method in brief: (§2)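 Compounds were incubated with human or mouse liver microsomes in 100 mM potassium phosphate, pH 7.4, at 37 °C for 5 min. NADPH regenerating solution was added, and the reaction was stopped at 30 min with ice-cold acetonitrile containing imipramine internal standard. Percent remaining was measured by LC/MS/MS. Mean ± SD, n = 3.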

[16] = Stability in mouse liver microsomes assessed as compound remaining preincubated for 5 mins followed by NADPH addition measured after 30 mins LC/MS/MS method; type: ADME, microsome; details: read-out: Stability; method in brief: as §2
[17] = organism: Mus musculus; assay: Inhibition of NF-kappaB p65 nuclear translocation in LPS-stimulated mouse RAW264.7 cells at 20 uM pretreated followed by LPS-induction by Hoechst 33342/TRITC staining based immunofluorescence microscopic method
Method in brief: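 NF-κB p65 immunofluorescence in Raw264.7 cells pretreated with 20 μM compound, then stimulated with 500 ng/mL LPS. Fixation was 4% paraformaldehyde, methanol permeabilization at −20 °C, and BSA blocking. Cells were stained with anti-p65 plus TRITC secondary and Hoechst 33342 nuclear stain, then imaged by deconvolution microscopy. At least three independent experiments.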

[18] = test system: RAW264.7; assay: Cytotoxicity against mouse RAW264.7 cells assessed as reduction in cell viability at >10 uM in presence of LPS measured after 24 hrs by WST assay; type: cell-based; details: raw264.7, 24 h

inhibition [2]	inhibition [3]	SMILES	viability at 24 h, 10 µM [1]	also measured
89%	44%	COc1ccc(-n2c(=O)n3n(c2=O)C2C(=CC3)C(C)(C)Oc3cc(O)ccc32)cc1 (centres undefined)	127%	–
55%	–	COc1ccc2c(c1)C1C(=CCn3c(=O)n(-c4ccccc4)c(=O)n31)C(C)(C)O2 (centres undefined)	–	–
70%	–	CC1(C)Oc2cc(O)ccc2C2C1=CCn1c(=O)n(Cc3ccccc3)c(=O)n12 (centres undefined)	106%	–
96%	38%	COc1cccc(-n2c(=O)n3n(c2=O)C2C(=CC3)C(C)(C)Oc3cc(O)ccc32)c1 (centres undefined)	118%	–
26%	–	COc1ccc2c(c1O)OC(C)(C)C1=CCn3c(=O)n(-c4ccccc4)c(=O)n3C12 (centres undefined)	–	–
52%	–	CNc1ccc2c(c1)OC(C)(C)C1=CCn3c(=O)n(-c4ccccc4)c(=O)n3C12 (centres undefined)	–	–

Further lines, the molecule ahead of its results:

SMILES	inhibition [2]	inhibition [3]	viability at 24 h, 10 µM [1]	also measured
CC1(C)Oc2cc(O)ccc2C2C1=CCn1c(=O)n(-c3ccccc3)c(=O)n12 (centres undefined)	87%	43%	105%	inhibition [4]: Active; Activity [5]: Active; solubility thermodynamic [6]: 23.5 µg/mL (≈ 62.3 µM); survival at 10 mg/kg [7]: 45%; inhibition [8]: Active; inhibition [9]: Dose-dependent effect; inhibition [10]: Active; Activity [11]: Active; Activity [12]: Active; inhibition [13]: Active; inhibition [14]: Active; remaining at 0.5 h [15]: 0.82%; remaining at 0.5 h [16]: 0.41%; inhibition [17]: Active
CC1(C)Oc2cc(O)ccc2C2C1=CCn1c(=O)n(-c3ccc4c(c3)OCO4)c(=O)n12 (centres undefined)	92%	46%	121%	inhibition [4]: Active; inhibition [8]: Active
CC1(C)Oc2cc(O)ccc2C2C1=CCn1c(=O)n(-c3ccccc3I)c(=O)n12 (centres undefined)	48%	–	109%	–
Cc1ccc(-n2c(=O)n3n(c2=O)C2C(=CC3)C(C)(C)Oc3cc(O)ccc32)cc1 (centres undefined)	94%	45%	130%	inhibition [4]: Active; inhibition [8]: Active
CC1(C)Oc2cc(O)ccc2C2C1C=Cn1c(=O)n(-c3ccccc3)c(=O)n12 (centres undefined)	inactive	–	–	–
CC1(C)Oc2cc(O)ccc2C2C1=CCn1c(=O)n(-c3ccc(C(F)(F)F)cc3)c(=O)n12 (centres undefined)	85%	–	106%	Activity [18]: Toxic
